For test [1], the target named is T1, Prostaglandin G/H synthase 1 (Ovis aries) (UniProt P05979).
T1 sequence (whole entry): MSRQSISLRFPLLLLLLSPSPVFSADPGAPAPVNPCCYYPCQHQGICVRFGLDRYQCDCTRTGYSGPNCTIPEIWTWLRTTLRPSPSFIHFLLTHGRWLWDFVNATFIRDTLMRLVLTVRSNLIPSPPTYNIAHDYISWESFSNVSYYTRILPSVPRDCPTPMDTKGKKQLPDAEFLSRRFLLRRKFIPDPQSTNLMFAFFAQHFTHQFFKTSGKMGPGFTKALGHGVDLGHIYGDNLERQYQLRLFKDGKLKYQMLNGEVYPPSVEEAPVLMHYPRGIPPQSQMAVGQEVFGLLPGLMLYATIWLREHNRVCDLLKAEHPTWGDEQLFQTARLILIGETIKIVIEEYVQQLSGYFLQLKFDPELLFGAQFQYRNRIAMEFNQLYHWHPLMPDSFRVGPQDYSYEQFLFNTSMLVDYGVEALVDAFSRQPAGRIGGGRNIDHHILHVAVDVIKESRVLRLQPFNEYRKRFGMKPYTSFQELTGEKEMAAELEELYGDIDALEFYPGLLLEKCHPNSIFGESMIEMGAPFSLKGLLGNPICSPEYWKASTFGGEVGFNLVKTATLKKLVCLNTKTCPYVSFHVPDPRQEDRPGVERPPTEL
Kind of test: Inhibition of ovine COX1 assessed as inhibition of 12-HHT formation preincubated at 10 uM for 5 mins before arachidonic acid addition by HPLC analysis.

The target of test [2] is T2, Polyunsaturated fatty acid 5-lipoxygenase (Homo sapiens) (UniProt P09917).
T2 sequence (whole entry): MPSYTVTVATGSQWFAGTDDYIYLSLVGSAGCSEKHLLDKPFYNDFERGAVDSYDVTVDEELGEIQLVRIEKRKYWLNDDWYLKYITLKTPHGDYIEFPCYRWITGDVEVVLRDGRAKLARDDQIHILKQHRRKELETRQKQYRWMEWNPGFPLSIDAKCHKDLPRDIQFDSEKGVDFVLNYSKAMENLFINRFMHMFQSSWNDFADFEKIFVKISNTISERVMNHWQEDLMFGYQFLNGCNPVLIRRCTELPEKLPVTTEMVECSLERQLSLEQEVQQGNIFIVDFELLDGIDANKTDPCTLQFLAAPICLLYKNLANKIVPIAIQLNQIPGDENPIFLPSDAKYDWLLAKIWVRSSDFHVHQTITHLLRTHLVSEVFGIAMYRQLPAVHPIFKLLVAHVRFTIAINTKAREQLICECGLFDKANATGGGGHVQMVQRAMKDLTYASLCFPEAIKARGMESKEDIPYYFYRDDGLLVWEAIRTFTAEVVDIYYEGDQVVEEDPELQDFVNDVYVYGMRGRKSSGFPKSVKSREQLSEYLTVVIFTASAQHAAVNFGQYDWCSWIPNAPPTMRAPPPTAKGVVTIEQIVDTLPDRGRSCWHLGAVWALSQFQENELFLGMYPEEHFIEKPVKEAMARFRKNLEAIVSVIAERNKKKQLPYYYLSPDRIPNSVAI
Put plainly: Inhibition of 5-lipoxygenase in A23187-stimulated human neutrophils assessed as remaining activity measuring enzyme product formation at 10 uM by RP-HPLC analysis relative to vehicle-treated control. The method in brief:
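Human neutrophils (whole cells) stimulated with A23187 and 20 μM exogenous arachidonic acid; test compounds at 10 μM. Activity expressed as % remaining versus vehicle control; BWA4C as reference inhibitor; mean with SE, n = 3−5.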

Test [3] concerns the target T3, Prostaglandin E synthase (Homo sapiens) (UniProt O14684).
T3 sequence (whole entry): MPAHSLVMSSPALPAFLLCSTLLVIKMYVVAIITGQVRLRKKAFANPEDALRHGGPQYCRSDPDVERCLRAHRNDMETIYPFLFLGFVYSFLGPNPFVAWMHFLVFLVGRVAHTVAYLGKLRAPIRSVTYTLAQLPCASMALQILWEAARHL
Kind of test: Inhibition of mPGES-1 in human IL-1beta-stimulated A549 cell microsomes assessed as remaining activity measuring PGE2 formation from PGH2 at 10 uM after 15 mins by RP-HPLC analysis. The settings on record: Microsome. The essentials:
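Cell-free assay with microsomes from human A549 cells; PGE2 generation from 20 μM PGH2 substrate; compounds tested at 10 μM. Result given as % PGE2 formation remaining versus vehicle control; MK-886 reference; mean with SE, n = 3−5.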

For test [4], the target named is T4, Prostaglandin E synthase (Homo sapiens, UniProt O14684).
T4 sequence (O14684 whole entry): T3 sequence (whole entry)
Kind of test: Inhibition of mPGES-1 in human IL-1beta-stimulated A549 cell microsomes assessed as inhibition of PGE2 formation from PGH2 after 15 mins by RP-HPLC analysis. Further details: species or system Microsome.

Test [5] deals with T5, Polyunsaturated fatty acid 5-lipoxygenase (Homo sapiens, UniProt P09917).
T5 sequence (P09917 whole entry): T2 sequence (whole entry)
Kind of test: Inhibition of 5-lipoxygenase in A23187-stimulated human neutrophils assessed as inhibition of enzyme product formation by RP-HPLC analysis. The essentials: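 Whole-cell assay in human neutrophils stimulated with A23187 plus 20 μM exogenous arachidonic acid as substrate; BWA4C as reference inhibitor. IC50 calculated for selected compounds; mean with SE, n = 3−5.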

Test [6] has as its target T1, Prostaglandin G/H synthase 1 (Ovis aries). Kind of test: Inhibition of ovine COX1 assessed as inhibition of 12-HHT formation measuring remaining activity preincubated at 10 uM for 5 mins before arachidonic acid addition by HPLC analysis. The essentials: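 Isolated ovine COX-1 in a cell-free assay, 5 μM arachidonic acid as substrate; compounds at fixed 10 μM. 12-HHT formation expressed as % activity versus vehicle control; mean with SE, n = 3.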

The source made the active and inactive calls. The calls are words filed in the database; no cut-off is given here.

Turning to `CC(C)Cc1ccc(C(C)C(=O)NS(C)(=O)=O)cc1` (stereo not drawn), the inhibition entry in test [1] is “inactive”. For the same molecule, the Activity in test [2] worked out at 91.2%; in test [3], 67.9%.
For `Cc1ccc(S(=O)(=O)NC(=O)C(C)c2cccc(C(=O)c3ccccc3)c2)cc1` (stereo not drawn) the same measures were “inactive”, 78.9% and 76.3%.
As to `O=C(Cc1cn(-c2ccccc2)nc1-c1ccc(Cl)cc1)NS(=O)(=O)c1ccc(Cl)cc1`, the results for the IC50 in test [4] (read-out: IC50) and in test [5] (read-out: IC50) were 2300 nM and 2900 nM, respectively. For the same molecule, the inhibition entry in test [1] was “inactive”.
Taken in the same sequence, the figures for `O=C(Cc1cn(-c2ccccc2)nc1-c1ccc(C#Cc2ccccc2)cc1)NS(=O)(=O)c1ccc(Cl)cc1` were 200 nM, 1600 nM and “inactive”.
With `COc1ccc2c(c1)c(CC(=O)O)c(C)n2C(=O)c1ccc(Cl)cc1` [INDOMETHACIN], the IC50 in test [4] (read-out: IC50) was 40600 nM; in test [5] it was “Not Active”. In addition, the Activity in test [6] stood at 23.3%.
With `O=C(O)Cc1cn(-c2ccccc2)nc1-c1ccc(C#Cc2cccc(Cl)c2)cc1`, the IC50 in test [4] (read-out: IC50) was 180 nM; in test [5] (read-out: IC50) it was 3900 nM. Besides, the inhibition entry in test [1] was “inactive”.
For `O=C(O)Cc1cn(-c2ccccc2)nc1-c1ccc(C#Cc2ccccc2)cc1` the same measures were 400 nM, 5000 nM and “inactive”.
As for `CC(C(=O)O)c1cccc(C(=O)c2ccccc2)c1` (stereo not drawn) [KETOPROFEN], the IC50 entry in test [5] is listed as “Not Active”.
In the case of `CCOC(=O)Cc1c(C)n(Cc2ccc(Cl)cc2)c2ccc(C#Cc3ccccc3)cc12`, the inhibition result in test [1] was “inactive”. Further, the Activity in test [3] was 86.1%.
With `O=C(O)Cc1cn(-c2ccccc2)nc1-c1ccc(C#Cc2ccc(Cl)cc2)cc1`, the half-maximal inhibitory concentration (IC50) in test [4] (read-out: IC50) was 160 nM; in test [5] (read-out: IC50) it was 3700 nM. The inhibition result in test [1] is “inactive”. The Activity in test [6] turned out to be 77.8%.
Turning to `CC(C(=O)NS(C)(=O)=O)c1cccc(C(=O)c2ccccc2)c1` (stereo not drawn), the inhibition entry in test [1] was “inactive”. In addition, the Activity in test [2] was 90.7%; in test [3], 78.6%.
With `COc1ccc2c(c1)c(C(=O)NCc1ccc(S(C)(=O)=O)cc1)c(C)n2C(=O)c1ccc(Cl)cc1`, in test [1], the inhibition entry was “inactive”. For the same molecule, the Activity in test [3] stood at 68.7%.
For `COc1ccc2c(c1)c(CC(=O)NS(=O)(=O)c1ccc(C)cc1)c(C)n2C(=O)c1ccc(Cl)cc1`, the IC50 came to 6400 nM in test [4] (read-out: IC50) and 2900 nM in test [5] (read-out: IC50). Also, in test [1], the inhibition entry was “inactive”. Besides, in test [6], the Activity was found to be 89.4%.
As for `COc1ccc2c(c1)c(CC(=O)NS(C)(=O)=O)c(C)n2C(=O)c1ccc(Cl)cc1`, the inhibition entry in test [1] is “inactive”. Also, the Activity in test [2] was 64.9%; in test [3], 73.6%.
`Cc1ccc(S(=O)(=O)NC(=O)Cc2cn(-c3ccccc3)nc2-c2ccc(Cl)cc2)cc1`: the IC50 in test [4] (read-out: IC50) turned out to be 3400 nM; in test [5] (read-out: IC50), 2500 nM. Also, the inhibition result in test [1] was “inactive”.
On to `O=C(Cc1cn(-c2ccccc2)nc1-c1ccc(C#Cc2ccc(Cl)cc2)cc1)NS(=O)(=O)c1ccc(Cl)cc1`, for which the IC50 in test [4] (read-out: IC50) is 350 nM; in test [5] (read-out: IC50), 4700 nM. In addition, in test [1], the inhibition entry was “inactive”. Further, the Activity in test [6] worked out at 70.1%.
As to `Cc1c(CC(=O)NS(=O)(=O)c2ccc(Cl)cc2)c2cc(C#Cc3ccccc3)ccc2n1Cc1ccc(Cl)cc1`, the results for the IC50 in test [4] (read-out: IC50) and in test [5] (read-out: IC50) were 1800 nM and 2000 nM, respectively. Further, the inhibition result in test [1] is “inactive”.
As for `CS(=O)(=O)NC(=O)Cc1cn(-c2ccccc2)nc1-c1ccc(Cl)cc1`, the inhibition result in test [1] is “inactive”. Further, the Activity in test [2] was 72.1%; in test [3], 98%.
`O=C(Cc1cn(-c2ccccc2)nc1-c1ccc(Cl)cc1)NS(=O)(=O)c1ccccc1`: the IC50 was determined as 5900 nM in test [4] (read-out: IC50) and 6800 nM in test [5] (read-out: IC50). Also, the inhibition entry in test [1] is “inactive”.
Regarding `Cc1c(CC(=O)O)c2cc(C#Cc3ccccc3)ccc2n1Cc1ccc(Cl)cc1`, the IC50 in test [4] (read-out: IC50) turned out to be 2500 nM; in test [5] (read-out: IC50), 900 nM. Besides, the inhibition entry in test [1] was “inactive”.
On to `CC(C)Cc1ccc(C(C)C(=O)O)cc1` (stereo not drawn) [IBUPROFEN], for which the IC50 entry in test [5] is “Not Active”. The Activity in test [3] came to 81.2%.
For the molecule `COc1ccc2cc(C(C)C(=O)NS(C)(=O)=O)ccc2c1` (stereo not drawn), the inhibition entry in test [1] was “inactive”. In addition, the IC50 entry in test [5] is recorded as “Not Active”. Moreover, the Activity in test [3] amounted to 92.5%.
On to `Cc1ccc(S(=O)(=O)NC(=O)C(C)c2ccc(CC(C)C)cc2)cc1` (stereo not drawn), for which the inhibition entry in test [1] is “inactive”. For the same molecule, the Activity was 67.7% in test [2] and 78.6% in test [3].
On to `Cc1ccc(S(=O)(=O)NC(=O)Cc2cn(-c3ccccc3)nc2-c2ccc(-c3ccccc3)cc2)cc1`, for which the IC50 in test [4] (read-out: IC50) worked out at 1700 nM; in test [5] (read-out: IC50), 3500 nM. Moreover, the inhibition entry in test [1] is “inactive”. Further, the Activity in test [6] turned out to be 99.1%.
As for `O=C(Cc1cn(-c2ccccc2)nc1-c1ccc(C#Cc2cccc(Cl)c2)cc1)NS(=O)(=O)c1ccc(Cl)cc1`, the IC50 in test [4] (read-out: IC50) was found to be 800 nM; in test [5] (read-out: IC50), 2300 nM. Also, the inhibition entry in test [1] is “inactive”.
For `COc1ccc2cc(C(C)C(=O)NS(=O)(=O)c3ccc(C)cc3)ccc2c1` (stereo not drawn), the inhibition entry in test [1] is “inactive”. Moreover, in test [5], the IC50 result was “Not Active”. Moreover, the Activity in test [3] turned out to be 72.8%.
With `Cc1ccc(S(=O)(=O)NC(=O)Cc2c(C)n(Cc3ccc(Cl)cc3)c3ccc(C#Cc4ccccc4)cc23)cc1`, the IC50 in test [4] (read-out: IC50) was 2800 nM; in test [5] (read-out: IC50) it was 1500 nM. Moreover, in test [1], the inhibition result is “inactive”. Besides, the Activity in test [6] came out at 83.1%.
As for `COc1ccc2cc([C@H](C)C(=O)O)ccc2c1` [NAPROXEN], the IC50 entry in test [4] (a549) and in test [5] was “Not Active” throughout.
With `Cc1ccc(S(=O)(=O)NC(=O)Cc2c(C)n(Cc3ccc(Cl)cc3)c3ccc(Br)cc23)cc1`, the IC50 came out at 1750 nM in test [4] (read-out: IC50) and 1700 nM in test [5] (read-out: IC50). The inhibition entry in test [1] was “inactive”.
Take `O=C(O)Cc1cn(-c2ccccc2)nc1-c1ccc(Cl)cc1` [LONAZOLAC CALCIUM]: in test [4] (read-out: IC50), the IC50 came out at 45000 nM. The Activity in test [2] amounted to 59.7%.

One may read the IC50 as the concentration needed to halve the response being measured.
